Measurements published in ChEMBL document CHEMBL4346654 (Eur J Med Chem, 2019).
≈ marks a conversion by molar mass, not a printed value.

Legend:
Assay type in all cases: functional
Streptococcus pneumoniae [1] = assay: Bactericidal activity against erythromycin-susceptible Streptococcus pneumoniae ATCC49619 pretreated followed by subculture in absence of compound measured after 24 hrs
In short: (§1)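 Isolates were identified by 16S rDNA sequencing. MIC was determined by CLSI-recommended two-fold broth dilution. For MBC, samples from 1–8 fold MIC were transferred to culture medium and subcultured for 24 h without antibiotic.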

Streptococcus pneumoniae [2] = assay: Bactericidal activity against penicillin-susceptible Streptococcus pneumoniae PU 09 expressing mef gene pretreated followed by subculture in absence of compound measured after 24 hrs; in short: as §1
Streptococcus pneumoniae [3] = assay: Bactericidal activity against Streptococcus pneumoniae 07P390 expressing constitutive ermB gene pretreated followed by subculture in absence of compound measured after 24 hrs; in short: as §1
Haemophilus influenzae [4] = assay: Bactericidal activity against azithromycin-susceptible Haemophilus influenzae ATCC 49247 pretreated followed by subculture in absence of compound measured after 24 hrs; in short: as §1
Streptococcus pyogenes [5] = assay: Bactericidal activity against MLS-resistant Streptococcus pyogenes 01-968 expressing inducible ermB gene pretreated followed by subculture in absence of compound measured after 24 hrs
In short: (§2)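 MBC assay. Following MIC determination by CLSI standard two-fold broth dilution, samples at 1–8 fold MIC were transferred to fresh culture medium. They were subcultured for 24 h without antibiotic. Isolates were identified by 16S rDNA sequencing. S. aureus ATCC 29213 was used as a control strain.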

Staphylococcus aureus [6] = assay: Bactericidal activity against MLS/methicillin-resistant Staphylococcus aureus PU 32 expressing inducible ermA gene pretreated followed by subculture in absence of compound measured after 24 hrs; in short: as §2
Staphylococcus aureus [7] = assay: Bactericidal activity against MLS-resistant Staphylococcus aureus PU 20 expressing constitutive ermC gene pretreated followed by subculture in absence of compound measured after 24 hrs; in short: as §2
Streptococcus pyogenes [8] = assay: Bactericidal activity against MLS-resistant Streptococcus pyogenes 12-206 expressing constitutive ermA gene pretreated followed by subculture in absence of compound measured after 24 hrs; in short: as §2
Streptococcus pyogenes [9] = assay: Bactericidal activity against Streptococcus pyogenes 12-207 expressing mef gene pretreated followed by subculture in absence of compound measured after 24 hrs; in short: as §1
Staphylococcus aureus [10] = assay: Antibacterial activity against MLS-resistant Staphylococcus aureus PU 32 expressing inducible ermA gene assessed as reduction in microbial growth by CLSI based two-fold broth dilution method
Streptococcus pneumoniae [11] = assay: Antibacterial activity against erythromycin-susceptible Streptococcus pneumoniae ATCC49619 assessed as reduction in microbial growth by CLSI based two-fold broth dilution method
Haemophilus influenzae [12] = assay: Antibacterial activity against azithromycin-susceptible Haemophilus influenzae ATCC 49247 assessed as reduction in microbial growth by CLSI based two-fold broth dilution method
Streptococcus pneumoniae [13] = assay: Antibacterial activity against Streptococcus pneumoniae 07P390 expressing constitutive ermB gene assessed as reduction in microbial growth by CLSI based two-fold broth dilution method
Streptococcus pneumoniae [14] = assay: Antibacterial activity against penicillin-susceptible Streptococcus pneumoniae PU 09 expressing mef gene assessed as reduction in microbial growth by CLSI based two-fold broth dilution method
Streptococcus pneumoniae [15] = assay: Selectivity ratio of MBC to MIC for penicillin-susceptible Streptococcus pneumoniae PU 09 expressing mef gene; in short: as §1
Streptococcus pneumoniae [16] = assay: Selectivity ratio of MBC to MIC for Streptococcus pneumoniae 07P390 expressing constitutive ermB gene; in short: as §1
Haemophilus influenzae [17] = assay: Selectivity ratio of MBC to MIC for azithromycin-susceptible Haemophilus influenzae ATCC 49247; in short: as §1
Streptococcus pyogenes [18] = assay: Antibacterial activity against MLS-resistant Streptococcus pyogenes 01-968 expressing inducible ermB gene assessed as reduction in microbial growth by CLSI based two-fold broth dilution method
Streptococcus pyogenes [19] = assay: Selectivity ratio of MBC to MIC for MLS-resistant Streptococcus pyogenes 01-968 expressing inducible ermB gene
In short: (§3)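 MBC/MIC ratio. MIC was measured by CLSI standard two-fold broth dilution. MBC was measured by transferring samples at 1–8 fold MIC to culture medium and subculturing for 24 h without antibiotic. Isolates were identified by 16S rDNA sequencing.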

Staphylococcus aureus [20] = assay: Selectivity ratio of MBC to MIC for MLS/methicillin-resistant Staphylococcus aureus PU 32 expressing inducible ermA gene; in short: as §3
Staphylococcus aureus [21] = assay: Antibacterial activity against MLS-resistant Staphylococcus aureus PU 20 expressing constitutive ermC gene assessed as reduction in microbial growth by CLSI based two-fold broth dilution method
Streptococcus pyogenes [22] = assay: Antibacterial activity against MLS-resistant Streptococcus pyogenes 12-206 expressing constitutive ermA gene assessed as reduction in microbial growth by CLSI based two-fold broth dilution method
Streptococcus pyogenes [23] = assay: Selectivity ratio of MBC to MIC for MLS-resistant Streptococcus pyogenes 12-206 expressing constitutive ermA gene; in short: as §3
Streptococcus pyogenes [24] = assay: Antibacterial activity against Streptococcus pyogenes 12-207 expressing mef gene assessed as reduction in microbial growth by CLSI based two-fold broth dilution method
Streptococcus pyogenes [25] = assay: Selectivity ratio of MBC to MIC for Streptococcus pyogenes 12-207 expressing mef gene; in short: as §1
Moraxella catarrhalis [26] = assay: Antibacterial activity against erythromycin-susceptible Moraxella catarrhalis 13L332 assessed as reduction in microbial growth by CLSI based two-fold broth dilution method
Moraxella catarrhalis [27] = assay: Bactericidal activity against erythromycin-susceptible Moraxella catarrhalis 13L332 pretreated followed by subculture in absence of compound measured after 24 hrs; in short: as §1
Moraxella catarrhalis [28] = assay: Selectivity ratio of MBC to MIC for erythromycin-susceptible Moraxella catarrhalis 13L332; in short: as §1
Streptococcus pneumoniae [29] = assay: Selectivity ratio of MBC to MIC for erythromycin-susceptible Streptococcus pneumoniae ATCC49619; in short: as §1

Compound: O=C(O)c1cn(C2CC2)c2cc(N3CCNCC3)c(F)cc2c1=O [CIPROFLOXACIN]
- MBC (Streptococcus pneumoniae [1]): 2 µg/mL (≈ 6.04 µM)
- MBC (Streptococcus pneumoniae [2]): 4 µg/mL (≈ 12.1 µM)
- MBC (Streptococcus pneumoniae [3]): 4 µg/mL (≈ 12.1 µM)
- MBC (Haemophilus influenzae [4]): 0.004 to 0.008 µg/mL (≈ 0.0121 to 0.0241 µM)
- MBC (Streptococcus pyogenes [5]): 0.5 to 2 µg/mL (≈ 1.51 to 6.04 µM)
- MBC (Staphylococcus aureus [6]): > 256 µg/mL
- MBC (Staphylococcus aureus [7]): > 256 µg/mL
- MBC (Streptococcus pyogenes [8]): > 1 µg/mL
- MBC (Streptococcus pyogenes [9]): 2 µg/mL (≈ 6.04 µM)

Compound: CC[C@H]1OC(=O)[C@@](C)(F)C(=O)[C@H](C)[C@@H](O[C@@H]2O[C@H](C)C[C@H](N(C)C)[C@H]2O)[C@](C)(OC/C=C/c2ccc3c(c2)c(=O)c(C(N)=O)cn3CC)C[C@@H](C)/C(=N\OC)[C@H](C)[C@H]2OC(=O)O[C@@]21C
- MIC (Staphylococcus aureus [10]): 0.25 µg/mL
- MIC (Streptococcus pneumoniae [11]): ≤ 0.008 µg/mL
- MBC (Streptococcus pneumoniae [1]): ≤ 0.008 µg/mL
- MIC (Haemophilus influenzae [12]): 64 µg/mL
- MIC (Streptococcus pneumoniae [13]): ≤ 0.008 µg/mL
- MIC (Streptococcus pneumoniae [14]): 0.25 µg/mL
- MBC (Streptococcus pneumoniae [2]): 0.25 µg/mL (≈ 0.277 µM)
- Selectivity ratio (Streptococcus pneumoniae [15]): 1
- MBC (Streptococcus pneumoniae [3]): > 0.062 µg/mL
- Selectivity ratio (Streptococcus pneumoniae [16]): >8
- MBC (Haemophilus influenzae [4]): 128 µg/mL (≈ 142 µM)
- Selectivity ratio (Haemophilus influenzae [17]): 2
- MIC (Streptococcus pyogenes [18]): ≤ 0.002 µg/mL
- MBC (Streptococcus pyogenes [5]): 0.008 µg/mL (≈ 0.00888 µM)
- Selectivity ratio (Streptococcus pyogenes [19]): >=4
- MBC (Staphylococcus aureus [6]): > 2 µg/mL
- Selectivity ratio (Staphylococcus aureus [20]): >8
- MIC (Staphylococcus aureus [21]): > 256 µg/mL
- MIC (Streptococcus pyogenes [22]): ≤ 0.002 µg/mL
- MBC (Streptococcus pyogenes [8]): > 0.016 µg/mL
- Selectivity ratio (Streptococcus pyogenes [23]): >8
- MIC (Streptococcus pyogenes [24]): 0.062 µg/mL
- MBC (Streptococcus pyogenes [9]): 0.25 µg/mL (≈ 0.277 µM)
- Selectivity ratio (Streptococcus pyogenes [25]): 4
- MIC (Moraxella catarrhalis [26]): 0.5 µg/mL
- MBC (Moraxella catarrhalis [27]): > 4 µg/mL
- Selectivity ratio (Moraxella catarrhalis [28]): >8

Compound: CC[C@H]1OC(=O)[C@@](C)(F)C(=O)[C@H](C)[C@@H](O[C@@H]2O[C@H](C)C[C@H](N(C)C)[C@H]2O)[C@](C)(OC)C[C@@H](C)/C(=N\OCC#Cc2ccc3[nH]ccc(=O)c3c2)[C@H](C)[C@H]2OC(=O)O[C@@]21C
- MIC (Staphylococcus aureus [10]): 1 µg/mL
- MIC (Streptococcus pneumoniae [11]): 0.062 µg/mL
- MBC (Streptococcus pneumoniae [1]): 0.125 µg/mL (≈ 0.151 µM)
- MIC (Haemophilus influenzae [12]): 16 µg/mL
- Selectivity ratio (Streptococcus pneumoniae [29]): 2
- MIC (Streptococcus pneumoniae [13]): 16 µg/mL
- MIC (Streptococcus pneumoniae [14]): 4 µg/mL
- MBC (Streptococcus pneumoniae [2]): 4 µg/mL (≈ 4.83 µM)
- Selectivity ratio (Streptococcus pneumoniae [15]): 1
- MBC (Streptococcus pneumoniae [3]): 32 µg/mL (≈ 38.6 µM)
- Selectivity ratio (Streptococcus pneumoniae [16]): 2
- MBC (Haemophilus influenzae [4]): 16 µg/mL (≈ 19.3 µM)
- Selectivity ratio (Haemophilus influenzae [17]): 1
- MIC (Streptococcus pyogenes [18]): ≤ 0.008 µg/mL
- MBC (Streptococcus pyogenes [5]): > 0.062 µg/mL
- Selectivity ratio (Streptococcus pyogenes [19]): >8
- MBC (Staphylococcus aureus [6]): 8 µg/mL (≈ 9.66 µM)
- Selectivity ratio (Staphylococcus aureus [20]): 8
- MIC (Staphylococcus aureus [21]): 256 µg/mL
- MBC (Staphylococcus aureus [7]): > 256 µg/mL

Compound: CC[C@H]1OC(=O)[C@@](C)(F)C(=O)[C@H](C)[C@@H](O[C@@H]2O[C@H](C)C[C@H](N(C)C)[C@H]2O)[C@](C)(OC/C=C/c2ccc3[nH]ccc(=O)c3c2)C[C@@H](C)/C(=N\OC)[C@H](C)[C@H]2OC(=O)O[C@@]21C
- MIC (Staphylococcus aureus [10]): 1 µg/mL
- MIC (Streptococcus pneumoniae [11]): 0.062 µg/mL
- MBC (Streptococcus pneumoniae [1]): 0.062 µg/mL (≈ 0.0747 µM)
- MIC (Haemophilus influenzae [12]): 8 µg/mL
- Selectivity ratio (Streptococcus pneumoniae [29]): 1
- MIC (Streptococcus pneumoniae [13]): 0.25 µg/mL
- MIC (Streptococcus pneumoniae [14]): 2 µg/mL
- MBC (Streptococcus pneumoniae [2]): 4 µg/mL (≈ 4.82 µM)
- Selectivity ratio (Streptococcus pneumoniae [15]): 2
- MBC (Streptococcus pneumoniae [3]): 1 µg/mL (≈ 1.2 µM)
- Selectivity ratio (Streptococcus pneumoniae [16]): 4
- MBC (Haemophilus influenzae [4]): 16 µg/mL (≈ 19.3 µM)
- Selectivity ratio (Haemophilus influenzae [17]): 2
- MIC (Streptococcus pyogenes [18]): 0.125 µg/mL
- MBC (Streptococcus pyogenes [5]): 1 µg/mL (≈ 1.2 µM)
- Selectivity ratio (Streptococcus pyogenes [19]): 8
- MBC (Staphylococcus aureus [6]): 8 µg/mL (≈ 9.64 µM)
- Selectivity ratio (Staphylococcus aureus [20]): 8
- MIC (Staphylococcus aureus [21]): 256 µg/mL
- MBC (Staphylococcus aureus [7]): > 256 µg/mL
